ChEMBL document CHEMBL1208687, “Synthesis, antibacterial activity evaluation and QSAR studies of novel dispiropyrrolidines” (2010)
In brackets after ≈: the same amount, converted by molar mass.

These molecules were tested on Staphylococcus aureus (assay: Antimicrobial activity against Staphylococcus aureus NCIM 5021 after 18 hrs by broth microdilution assay). Conditions: NCIM 5021, 18 h.
Format: functional
Procedure, shortened: (§1)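 MIC by broth microdilution in Mueller Hinton broth, final inoculum 5 × 10⁵ CFU/ml. Compounds dissolved in absolute ethanol (10 mg per 1 ml stock), then serially diluted into successive wells. Incubated with organism at 37 °C for 18 h with growth and sterility controls, ethanol blank, and uninoculated dilutions checked for precipitation. Then 0.01% resazurin added, read after 2 h further incubation.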

Compound	MIC [µM]
Cc1ccc([C@H]2CN(C)[C@@]3(C(=O)Nc4ccccc43)[C@@]23CC(=O)N(C)C3=O)cc1	321 (≈ 125 µg/mL)
CC1(C)S[C@@H]2[C@H](NC(=O)[C@H](N)c3ccccc3)C(=O)N2[C@H]1C(=O)O [AMPICILLIN]	84 (≈ 29.4 µg/mL)
CN1C(=O)C[C@@]2(C1=O)[C@@H](c1ccccc1O)CN(C)[C@@]21C(=O)Nc2ccccc21	639 (≈ 250 µg/mL)
COc1ccc([C@H]2CN(C)[C@@]3(C(=O)N(Cc4ccccc4)c4ccccc43)[C@@]23CC(=O)N(C)C3=O)cc1	252 (≈ 125 µg/mL)
COc1ccc([C@H]2CN(C)[C@@]3(C(=O)Nc4ccccc43)[C@@]23CC(=O)N(C)C3=O)cc1	617 (≈ 250 µg/mL)
CN(C)[C@@H]1C(O)=C(C(N)=O)C(=O)[C@@]2(O)C(O)=C3C(=O)c4c(O)cccc4[C@@](C)(O)[C@H]3C[C@@H]12 [TETRACYCLINE]	2 (≈ 0.889 µg/mL)
CN1C(=O)C[C@@]2(C1=O)[C@@H](c1ccc(Cl)cc1)CN(C)[C@@]21C(=O)N(C)c2ccccc21	295 (≈ 125 µg/mL)
CN1C(=O)C[C@@]2(C1=O)[C@@H](c1ccccc1O)CN(C)[C@@]21C(=O)N(C)c2ccccc21	617 (≈ 250 µg/mL)
C#CCN1C(=O)[C@]2(c3ccccc31)N(C)C[C@H](c1ccccc1O)[C@]21CC(=O)N(C)C1=O	291 (≈ 125 µg/mL)
CN1C(=O)C[C@@]2(C1=O)[C@@H](c1ccc(Cl)cc1)CN(C)[C@@]21C(=O)Nc2ccccc21	305 (≈ 125 µg/mL)
COc1ccc([C@H]2CN(C)[C@@]3(C(=O)N(C)c4ccccc43)[C@@]23CC(=O)N(C)C3=O)cc1	298 (≈ 125 µg/mL)

These molecules were tested on Pseudomonas aeruginosa (assay: Antimicrobial activity against Pseudomonas aeruginosa NCIM 5029 after 18 hrs by broth microdilution assay). Conditions: NCIM 5029, 18 h.
Format: functional
Procedure, shortened: as §1

Compound	MIC [µM]
Cc1ccc([C@H]2CN(C)[C@@]3(C(=O)Nc4ccccc43)[C@@]23CC(=O)N(C)C3=O)cc1	321 (≈ 125 µg/mL)
CC1(C)S[C@@H]2[C@H](NC(=O)[C@H](N)c3ccccc3)C(=O)N2[C@H]1C(=O)O [AMPICILLIN]	168 (≈ 58.7 µg/mL)
CN1C(=O)C[C@@]2(C1=O)[C@@H](c1ccccc1O)CN(C)[C@@]21C(=O)Nc2ccccc21	80 (≈ 31.3 µg/mL)
COc1ccc([C@H]2CN(C)[C@@]3(C(=O)N(Cc4ccccc4)c4ccccc43)[C@@]23CC(=O)N(C)C3=O)cc1	252 (≈ 125 µg/mL)
COc1ccc([C@H]2CN(C)[C@@]3(C(=O)Nc4ccccc43)[C@@]23CC(=O)N(C)C3=O)cc1	154 (≈ 62.4 µg/mL)
CN(C)[C@@H]1C(O)=C(C(N)=O)C(=O)[C@@]2(O)C(O)=C3C(=O)c4c(O)cccc4[C@@](C)(O)[C@H]3C[C@@H]12 [TETRACYCLINE]	4 (≈ 1.78 µg/mL)
CN1C(=O)C[C@@]2(C1=O)[C@@H](c1ccc(Cl)cc1)CN(C)[C@@]21C(=O)N(C)c2ccccc21	147 (≈ 62.3 µg/mL)
CN1C(=O)C[C@@]2(C1=O)[C@@H](c1ccccc1O)CN(C)[C@@]21C(=O)N(C)c2ccccc21	77 (≈ 31.2 µg/mL)
C#CCN1C(=O)[C@]2(c3ccccc31)N(C)C[C@H](c1ccccc1O)[C@]21CC(=O)N(C)C1=O	146 (≈ 62.7 µg/mL)
CN1C(=O)C[C@@]2(C1=O)[C@@H](c1ccc(Cl)cc1)CN(C)[C@@]21C(=O)Nc2ccccc21	152 (≈ 62.3 µg/mL)
COc1ccc([C@H]2CN(C)[C@@]3(C(=O)N(C)c4ccccc43)[C@@]23CC(=O)N(C)C3=O)cc1	298 (≈ 125 µg/mL)

The molecules below were run on Bacillus subtilis (assay: Antimicrobial activity against Bacillus subtilis NCIM 2718 after 18 hrs by broth microdilution assay). Conditions: NCIM 2718, 18 h.
Format: functional
Procedure, shortened: as §1

Compound	MIC [µM]
Cc1ccc([C@H]2CN(C)[C@@]3(C(=O)Nc4ccccc43)[C@@]23CC(=O)N(C)C3=O)cc1	642 (≈ 250 µg/mL)
CC1(C)S[C@@H]2[C@H](NC(=O)[C@H](N)c3ccccc3)C(=O)N2[C@H]1C(=O)O [AMPICILLIN]	168 (≈ 58.7 µg/mL)
CN1C(=O)C[C@@]2(C1=O)[C@@H](c1ccccc1O)CN(C)[C@@]21C(=O)Nc2ccccc21	639 (≈ 250 µg/mL)
COc1ccc([C@H]2CN(C)[C@@]3(C(=O)N(Cc4ccccc4)c4ccccc43)[C@@]23CC(=O)N(C)C3=O)cc1	504 (≈ 250 µg/mL)
COc1ccc([C@H]2CN(C)[C@@]3(C(=O)Nc4ccccc43)[C@@]23CC(=O)N(C)C3=O)cc1	617 (≈ 250 µg/mL)
CN(C)[C@@H]1C(O)=C(C(N)=O)C(=O)[C@@]2(O)C(O)=C3C(=O)c4c(O)cccc4[C@@](C)(O)[C@H]3C[C@@H]12 [TETRACYCLINE]	1 (≈ 0.444 µg/mL)
CN1C(=O)C[C@@]2(C1=O)[C@@H](c1ccc(Cl)cc1)CN(C)[C@@]21C(=O)N(C)c2ccccc21	590 (≈ 250 µg/mL)
CN1C(=O)C[C@@]2(C1=O)[C@@H](c1ccccc1O)CN(C)[C@@]21C(=O)N(C)c2ccccc21	617 (≈ 250 µg/mL)
C#CCN1C(=O)[C@]2(c3ccccc31)N(C)C[C@H](c1ccccc1O)[C@]21CC(=O)N(C)C1=O	291 (≈ 125 µg/mL)
CN1C(=O)C[C@@]2(C1=O)[C@@H](c1ccc(Cl)cc1)CN(C)[C@@]21C(=O)Nc2ccccc21	610 (≈ 250 µg/mL)
COc1ccc([C@H]2CN(C)[C@@]3(C(=O)N(C)c4ccccc43)[C@@]23CC(=O)N(C)C3=O)cc1	596 (≈ 250 µg/mL)
